The source of these data is ChEMBL document CHEMBL1156157, “1,7-Disubstituted oxyindoles are potent and selective EP(3) receptor antagonists” (Bioorg Med Chem Lett, 2010).

pEC50, pIC50: −log10 of the molar value.

For one series, the target named is Cytochrome P450 3A4 (Homo sapiens, UniProt P08684). Description: Inhibition of human CYP3A4 using 7-benzyloxy-4-trifluoromethylcoumarin as substrate. It is filed as ADME. The method in brief:
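Inhibition of human CYP3A4 with 7-benzyloxy-4-trifluoromethylcoumarin (BFC) as substrate. Values given as IC50.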

Series [1] can be described thus: Metabolic stability in rat liver microsomes assessed as parent compound remaining after 30 mins. Conditions: read-out: Stability; call rule not given here. The format is ADME, Microsome. The method, boiled down:
(§1)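 Compounds incubated with liver microsomes from human, rat, mouse, dog or monkey. Read-out is percent parent compound remaining at 30 min of incubation.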

The target in series [2] is T1, Prostaglandin E2 receptor EP3 subtype (Homo sapiens, UniProt P43115).
T1 sequence (P43115 whole entry): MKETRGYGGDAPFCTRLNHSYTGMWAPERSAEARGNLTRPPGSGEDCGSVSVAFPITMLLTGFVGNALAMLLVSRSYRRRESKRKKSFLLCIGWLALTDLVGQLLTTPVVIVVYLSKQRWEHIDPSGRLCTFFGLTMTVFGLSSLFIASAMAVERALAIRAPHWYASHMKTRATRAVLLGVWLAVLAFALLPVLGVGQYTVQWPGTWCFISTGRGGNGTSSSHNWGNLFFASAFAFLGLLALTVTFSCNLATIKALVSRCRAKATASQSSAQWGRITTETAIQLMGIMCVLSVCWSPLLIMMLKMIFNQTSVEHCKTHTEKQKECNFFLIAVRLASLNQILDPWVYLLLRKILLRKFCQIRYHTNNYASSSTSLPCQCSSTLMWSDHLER
Description: Displacement of [3H]PGE2 from human EP3 receptor in buffer.

Series [3] in a line: Metabolic stability in mouse liver microsomes assessed as parent compound remaining after 30 mins. The note with it: read-out: Stability. It is filed as ADME, Microsome. The method in brief:
as §1

The nature of series [4]: Metabolic stability in human liver microsomes assessed as parent compound remaining after 30 mins. The format is ADME, Microsome. The note with it: read-out: Stability. The method in brief: as §1
Series [5] deals with T1, Prostaglandin E2 receptor EP3 subtype. Description: Displacement of [3H]PGE2 from human EP3 receptor in presence of 10% human serum.
The species entered for the next series is Rattus norvegicus. Description: Antithrombotic activity in rat assessed as platelet aggregation. It is filed as functional. The method, boiled down: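 Functional EP3 antagonism measured in a rat platelet aggregation assay. Values reported as EC50 in nM.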

Chain of Cytochrome P450 3A4 (P08684 whole entry): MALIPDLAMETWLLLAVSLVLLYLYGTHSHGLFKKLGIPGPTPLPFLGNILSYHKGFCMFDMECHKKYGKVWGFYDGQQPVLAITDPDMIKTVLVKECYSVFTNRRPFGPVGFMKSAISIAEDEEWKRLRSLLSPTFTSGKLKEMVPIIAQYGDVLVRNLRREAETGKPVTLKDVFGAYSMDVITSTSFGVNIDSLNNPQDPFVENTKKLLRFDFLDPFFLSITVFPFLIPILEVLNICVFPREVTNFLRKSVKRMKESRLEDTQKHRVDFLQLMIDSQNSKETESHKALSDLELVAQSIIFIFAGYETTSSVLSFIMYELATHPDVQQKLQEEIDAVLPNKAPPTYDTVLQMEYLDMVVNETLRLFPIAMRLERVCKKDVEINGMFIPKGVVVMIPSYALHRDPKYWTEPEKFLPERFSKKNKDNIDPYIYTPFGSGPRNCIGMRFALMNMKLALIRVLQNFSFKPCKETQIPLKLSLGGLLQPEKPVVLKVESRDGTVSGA

Regarding `O=C(/C=C/c1cccc2c1N(Cc1ccc(Cl)cc1Cl)C(=O)C2(F)F)NS(=O)(=O)c1ccc(F)c(F)c1`, the “inhibition (INH)” value on Cytochrome P450 3A4 is “Active”. The remaining at 0.5 h in series [1] came to 80.1%; in series [3] it was 71%; in series [4], 74.4%. Further, the pIC50 was 9.70 in series [2], 8.19 in series [5] and less than 6.10 in the series listed under Rattus norvegicus.

With `O=C(/C=C/c1cccc2c1N(Cc1ccc3ccccc3c1)C(=O)C2)NS(=O)(=O)c1cc(F)c(F)cc1F`, the remaining at 0.5 h is 62.5% in series [1] and 73.9% in series [4]. Besides, the pIC50 in series [2] is 9.52; in series [5], 7.99. In addition, in the series filed under Rattus norvegicus, the pEC50 was 5.96.

For `O=C(/C=C/c1cccc2c1N(Cc1ccc3ccccc3c1)C(=O)C2)NS(=O)(=O)c1ccc(F)c(F)c1`, the remaining at 0.5 h in series [1] was found to be 43%; in series [3], 13.2%; in series [4], 65.9%. The pIC50 in series [2] is 9.40; in series [5], 8.16. Further, the pEC50 in the series filed under Rattus norvegicus was 6.61.

`O=C(/C=C/c1cccc2c1N(Cc1ccc3ccccc3c1)C(=O)C2)NS(=O)(=O)c1ccc(Cl)c(Cl)c1`: the values for the remaining at 0.5 h in series [1], in series [3] and in series [4] were 46%, 15.7% and 66.5%, respectively. Also, the pIC50 is 9.30 in series [2] and 8.28 in series [5].

In the case of `O=C(/C=C/c1cccc2c1N(Cc1ccc3ccccc3c1)C(=O)C2)NS(=O)(=O)c1cccc(Cl)c1`, the values for the remaining at 0.5 h in series [1], in series [3] and in series [4] were 29.8%, 7.8% and 56.8%, respectively. Besides, the pIC50 in series [2] is 9.22; in series [5], 8.09. Besides, the pEC50 in the series filed under Rattus norvegicus is 6.39.

`O=C(/C=C/c1cccc2c1N(Cc1ccc(Cl)cc1Cl)C(=O)C2(F)F)NS(=O)(=O)c1ccc(Cl)c(Cl)c1`: the “inhibition (INH)” value against Cytochrome P450 3A4 is recorded as “Active”. Also, the remaining at 0.5 h in series [1] worked out at 70.4%; in series [3], 82.8%; in series [4], 73.1%. Further, the pIC50 in series [2] was 9.70; in series [5], 8.26; in the series listed under Rattus norvegicus it was less than 6.10.

For the molecule `O=C(/C=C/c1cccc2c1N(Cc1ccc(Cl)cc1Cl)C(=O)C2(F)F)NS(=O)(=O)c1cccc(Cl)c1`, the “inhibition (INH)” value against Cytochrome P450 3A4 is reported as “Active”. Besides, the values for the remaining at 0.5 h in series [1], in series [3] and in series [4] were 62.2%, 31.2% and 66.6%, respectively. Further, the pIC50 in series [2] was 9.70; in series [5], 8.11; in the series listed under Rattus norvegicus, less than 6.10.

For the molecule `CC1C(=O)N(Cc2ccc(Cl)cc2Cl)c2c(/C=C/C(=O)NS(=O)(=O)c3cccc(Cl)c3)cccc21` (configuration not stated), the remaining at 0.5 h is 23.6% in series [1], 7.26% in series [3] and 49.5% in series [4]. The pIC50 in series [2] was 9.30; in series [5], 8.17.

As for `CC1C(=O)N(Cc2ccc3ccccc3c2)c2c(/C=C/C(=O)NS(=O)(=O)c3cccc(Cl)c3)cccc21` (configuration not stated), the remaining at 0.5 h came out at 13.1% in series [1], 5.63% in series [3] and 24.8% in series [4]. Further, the pIC50 was 9.40 in series [2] and 8.55 in series [5].

As for `CC1C(=O)N(Cc2ccc3ccccc3c2)c2c(/C=C/C(=O)NS(=O)(=O)c3ccc(Cl)c(Cl)c3)cccc21` (configuration not stated), the figures for the remaining at 0.5 h in series [1], in series [3] and in series [4] were 10.3%, 5.83% and 36.4%, respectively. For the same molecule, the pIC50 in series [2] was 9.22; in series [5], 8.39.

For `CC1C(=O)N(Cc2ccc(Cl)cc2Cl)c2c(/C=C/C(=O)NS(=O)(=O)c3cc(F)c(F)cc3F)cccc21` (configuration not stated), the remaining at 0.5 h in series [1] was 22.4%; in series [3], 4.85%; in series [4], 48.4%. Further, the values for the pIC50 in series [2] and in series [5] were 9.30 and 8.37, respectively.

As for `O=C(/C=C/c1cccc2c1N(Cc1ccc(Cl)cc1Cl)C(=O)C2)NS(=O)(=O)c1cc(F)c(F)cc1F`, the remaining at 0.5 h in series [1] was determined as 50.6%; in series [3], 70.1%; in series [4], 61.6%. Moreover, the pIC50 in series [2] is 9.70; in series [5], 8.36. The pEC50 in the series listed under Rattus norvegicus was 6.44.

For `O=C(/C=C/c1cccc2c1N(Cc1ccc(Cl)cc1Cl)C(=O)C2)NS(=O)(=O)c1ccc(F)c(F)c1`, the remaining at 0.5 h in series [1] was found to be 23.5%; in series [3], 39.1%; in series [4], 54.3%. Further, the negative-log IC50 (pIC50) in series [2] was 9.15; in series [5] it was 8.48. In addition, the pEC50 in the series listed under Rattus norvegicus is 6.86.

`CC1C(=O)N(Cc2ccc3ccccc3c2)c2c(/C=C/C(=O)NS(=O)(=O)c3cc(F)c(F)cc3F)cccc21` (configuration not stated): the values for the remaining at 0.5 h in series [1], in series [3] and in series [4] were 17.6%, 5.1% and 13.7%, respectively. For the same molecule, the results for the pIC50 in series [2] and in series [5] were 9.52 and 8.27, respectively. Besides, the pEC50 in the series listed under Rattus norvegicus is 7.72.

For the molecule `O=C(/C=C/c1cccc2c1N(Cc1ccc(Cl)cc1Cl)C(=O)C2(F)F)NS(=O)(=O)c1cc(F)c(F)cc1F`, the “inhibition (INH)” value at Cytochrome P450 3A4 was “Active”. Further, the remaining at 0.5 h stood at 77.4% in series [1], 60.6% in series [3] and 74.6% in series [4]. The figures for the pIC50 (in series [2]; in series [5]; in the series filed under Rattus norvegicus) were 9.70, 8.25 and less than 6.10, respectively.

For the molecule `O=C(/C=C/c1cccc2c1N(Cc1ccc3ccccc3c1)C(=O)C2(F)F)NS(=O)(=O)c1ccc(F)cc1`, on Cytochrome P450 3A4, the “inhibition (INH)” value is reported as “Active”. The pIC50 in series [2] was 8.57; in series [5] it was 7.57; in the series filed under Rattus norvegicus, less than 6.10.

For the molecule `O=C(/C=C/c1cccc2c1N(Cc1ccc3ccccc3c1)C(=O)C2(F)F)NS(=O)(=O)c1ccc(Cl)cc1`, the “inhibition (INH)” value at Cytochrome P450 3A4 is given as “Active”. In addition, the pIC50 was 8.26 in series [2], 6.90 in series [5] and less than 6.10 in the series listed under Rattus norvegicus.

For `CC1C(=O)N(Cc2ccc(Cl)cc2Cl)c2c(/C=C/C(=O)NS(=O)(=O)c3ccc(F)c(F)c3)cccc21` (configuration not stated), the remaining at 0.5 h in series [1] amounted to 62.1%; in series [3] it was 16%; in series [4] it was 64.7%. In addition, the values for the pIC50 in series [2] and in series [5] were 9.40 and 8.48, respectively.

Take `O=C(/C=C/c1cccc2c1N(Cc1ccc(Cl)cc1Cl)C(=O)C2(F)F)NS(=O)(=O)c1ccc(Cl)cc1`: the “inhibition (INH)” value against Cytochrome P450 3A4 is “Active”. Moreover, the pIC50 in series [2] is 8.96; in series [5], 6.60; in the series listed under Rattus norvegicus it was less than 6.10.

As to `O=C(/C=C/c1cccc2c1N(Cc1ccc(F)c(F)c1)C(=O)C2(F)F)NS(=O)(=O)c1ccc(F)c(F)c1`, the “inhibition (INH)” value against Cytochrome P450 3A4 is listed as “Active”. Also, the results for the pIC50 (in series [2]; in series [5]; in the series listed under Rattus norvegicus) were 8.89, 6.60 and less than 6.10, respectively.

For `O=C(/C=C/c1cccc2c1N(Cc1ccc(F)c(F)c1)C(=O)C2(F)F)NS(=O)(=O)c1ccc(Cl)c(Cl)c1`, the “inhibition (INH)” value against Cytochrome P450 3A4 is recorded as “Active”. Further, the pIC50 in series [2] is 8.89; in the series listed under Rattus norvegicus it was less than 6.10.

With `O=C(/C=C/c1cccc2c1N(Cc1ccc(F)c(F)c1)C(=O)C2(F)F)NS(=O)(=O)c1cccc(Cl)c1`, the “inhibition (INH)” value against Cytochrome P450 3A4 is given as “Active”. Besides, the pIC50 in series [2] is 8.30; in series [5] it was 6.38; in the series listed under Rattus norvegicus, less than 6.10.

As for `O=C(/C=C/c1cccc2c1N(Cc1ccc(Cl)cc1Cl)C(=O)C2)NS(=O)(=O)c1cccc(Cl)c1`, the remaining at 0.5 h in series [1] was 21%; in series [3], 33.9%; in series [4], 50.4%. For the same molecule, the pIC50 in series [2] is 9.30; in series [5], 8.03. The pEC50 in the series filed under Rattus norvegicus was 6.54.

In the case of `O=C(/C=C/c1cccc2c1N(Cc1ccc(F)c(F)c1)C(=O)C2(F)F)NS(=O)(=O)c1cc(Cl)c(Cl)s1`, the “inhibition (INH)” value on Cytochrome P450 3A4 is recorded as “Active”. The pIC50 is 8.14 in series [2], 6.01 in series [5] and less than 6.10 in the series listed under Rattus norvegicus.

In the case of `O=C(/C=C/c1cccc2c1N(Cc1ccc(F)c(F)c1)C(=O)C2(F)F)NS(=O)(=O)c1cc(F)c(F)cc1F`, the “inhibition (INH)” value against Cytochrome P450 3A4 is “Active”. Besides, the pIC50 in series [2] is 7.78; in series [5] it was 6.14; in the series listed under Rattus norvegicus, less than 6.10.

As to `O=C(/C=C/c1cccc2c1N(Cc1ccc(Cl)cc1Cl)C(=O)C2(F)F)NS(=O)(=O)c1ccc(F)cc1`, on Cytochrome P450 3A4, the “inhibition (INH)” value is given as “Active”. Moreover, the figures for the pIC50 (in series [2]; in series [5]; in the series listed under Rattus norvegicus) were 9.70, 7.19 and less than 6.10, respectively.

Turning to `O=C(/C=C/c1cccc2c1N(Cc1ccc3ccccc3c1)C(=O)C2(F)F)NS(=O)(=O)c1cc(Cl)c(Cl)s1`, the “inhibition (INH)” value against Cytochrome P450 3A4 is listed as “Active”. For the same molecule, the remaining at 0.5 h in series [1] came out at 71.8%; in series [3], 80.7%; in series [4] it was 79.3%. Moreover, the pIC50 in series [2] was 7.94; in series [5], 7.68; in the series filed under Rattus norvegicus, less than 6.10.

For `O=C(/C=C/c1cccc2c1N(Cc1ccc(Cl)cc1Cl)C(=O)C2)NS(=O)(=O)c1ccc(Cl)c(Cl)c1`, the remaining at 0.5 h in series [1] came out at 26.8%; in series [3], 56.1%; in series [4], 53.3%. For the same molecule, the pIC50 in series [2] is 8.92; in series [5], 8.48. Also, the pEC50 in the series filed under Rattus norvegicus was 6.50.
